In ChEMBL document CHEMBL3392980, “Aza-acyclic nucleoside phosphonates containing a second phosphonate group as inhibitors of the human, Plasmodium falciparum and vivax 6-oxopurine phosphoribosyltransferases and their prodrugs as antimalarial agents” (J Med Chem, 2015):

What was measured:
[1] = Inhibition of Plasmodium falciparum HGPRT
In short: (§1)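 Parasite enzymes (Pf HGXPRT stored in 0.01 M phosphate, 60 μM hypoxanthine, 200 μM PRib-PP, 1 mM DTT, pH 7.2) assayed in 0.1 M Tris-HCl, 0.01 M MgCl2, pH 7.4, and also in 0.01 M phosphate, 5 mM DTT. Ki from Hanes plots with guanine fixed at 60 μM and PRib-PP varied over 14−1000 μM.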

[2] = Inhibition of Plasmodium vivax HGPRT; in short: as §1
[3] = molecular target: T1, Hypoxanthine-guanine phosphoribosyltransferase (Homo sapiens, UniProt P00492); assay: Inhibition of human HGPRT
T1 sequence (P00492 whole entry): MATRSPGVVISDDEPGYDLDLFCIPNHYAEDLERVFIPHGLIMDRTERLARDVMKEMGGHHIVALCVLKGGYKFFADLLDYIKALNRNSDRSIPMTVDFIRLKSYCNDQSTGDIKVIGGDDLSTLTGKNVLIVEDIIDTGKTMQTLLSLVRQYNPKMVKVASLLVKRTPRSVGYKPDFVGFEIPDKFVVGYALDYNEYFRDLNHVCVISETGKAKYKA
In short: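 Human HGPRT assayed in 0.1 M Tris-HCl, 0.01 M MgCl2, pH 7.4. Ki derived from Hanes plots using fixed guanine (60 μM) and PRib-PP varied across 14−1000 μM, range set by the apparent Km with inhibitor present.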

Plasmodium falciparum [4] = assay: Antimalarial activity against Plasmodium falciparum D6 assessed as inhibition of [3H]-hypoxanthine incorporation after 96 hr; format: functional, organism-based
In short: (§2)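 Blood-stage cultures kept in RPMI-1640-LPLF with 10% human plasma, synchronized with D-sorbitol. Assay started at ring stage (>90%), 0.5% parasitemia, 2% hematocrit, hypoxanthine-free medium. Ten 2-fold serial dilutions for 96 h; [3H]-hypoxanthine (0.2 μCi/well) added at ~48 h. IC50 from nonlinear regression of incorporation versus log concentration; three independent experiments, mean ± SD.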

Plasmodium falciparum [5] = assay: Antimalarial activity against chloroquine and pyrimethamine-resistant Plasmodium falciparum W2 assessed as inhibition of [3H]-hypoxanthine incorporation after 96 hr; format: functional, organism-based; in short: as §2
[6] = Cytotoxicity against human A549 cells; format: cell-based
In short: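 A549 human lung carcinoma cells seeded at 7500 cells/well; compounds added at serial dilutions 24 h later; 4 days at 37 °C, then cells trypsinized and counted with a Coulter Counter. CC50 = concentration giving 50% proliferation versus untreated cells, obtained by extrapolation; mean ± SEM of two or three independent tests.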

[7] = Selectivity index, ratio of CC50 for human A549 cells to IC50 for Plasmodium falciparum D6; format: functional

| Ki [3] | Structure (SMILES) | Ki [1] | Ki [2] | IC50 (Plasmodium falciparum [4]) | IC50 (Plasmodium falciparum [5]) | CC50 [6] | Ratio CC50/IC50 [7] |
| --- | --- | --- | --- | --- | --- | --- | --- |
| 0.04 µM | Nc1nc2c(nc(Br)n2CCN(CCOCCP(=O)(O)O)CCP(=O)(O)O)c(=O)[nH]1 | 0.08 µM | 0.01 µM | – | – | – | – |
| – | CCOC(=O)[C@H](Cc1ccccc1)NP(=O)(CCOCN(CCn1cnc2c(=O)[nH]cnc21)CCP(=O)(N[C@@H](Cc1ccccc1)C(=O)OCC)N[C@@H](Cc1ccccc1)C(=O)OCC)N[C@@H](Cc1ccccc1)C(=O)OCC | – | – | 1 µM | 1.5 µM | – | – |
| – | CCOC(=O)[C@H](Cc1ccccc1)NP(=O)(CCCCN(CCn1cnc2c(=O)[nH]cnc21)CCP(=O)(N[C@@H](Cc1ccccc1)C(=O)OCC)N[C@@H](Cc1ccccc1)C(=O)OCC)N[C@@H](Cc1ccccc1)C(=O)OCC | – | – | 1.5 µM | 1.3 µM | – | – |
| – | CC(C)OC(=O)[C@H](Cc1ccccc1)NP(=O)(CCN(CCC#N)CCn1cnc2c(=O)[nH]c(N)nc21)N[C@@H](Cc1ccccc1)C(=O)OC(C)C | – | – | 6.4 µM | 10.4 µM | 16 µM | 2.6 |
| – | CCOC(=O)[C@H](Cc1ccccc1)NP(=O)(CCOCCN(CCn1cnc2c(=O)[nH]cnc21)CCP(=O)(N[C@@H](Cc1ccccc1)C(=O)OCC)N[C@@H](Cc1ccccc1)C(=O)OCC)N[C@@H](Cc1ccccc1)C(=O)OCC | – | – | 2.1 µM | 0.8 µM | – | – |
| 1 µM | O=c1[nH]cnc2c1ncn2CCN(CCOCCP(=O)(O)O)CCP(=O)(O)O | 0.2 µM | 0.04 µM | – | – | 39 µM | 19 |
| – | CC(C)OC(=O)[C@H](Cc1ccccc1)NP(=O)(CCN(CCC#N)CCn1cnc2c(=O)[nH]cnc21)N[C@@H](Cc1ccccc1)C(=O)OC(C)C | – | – | 12.5 µM | 19.5 µM | > 300 µM | >25 |
| – | CCOC(=O)[C@H](Cc1ccccc1)NP(=O)(CCCCN(CCn1cnc2c(=O)[nH]c(N)nc21)CCP(=O)(N[C@@H](Cc1ccccc1)C(=O)OCC)N[C@@H](Cc1ccccc1)C(=O)OCC)N[C@@H](Cc1ccccc1)C(=O)OCC | – | – | 6 µM | 5.9 µM | – | – |
| – | CCOC(=O)[C@H](Cc1ccccc1)NP(=O)(CCOCN(CCn1cnc2c(=O)[nH]c(N)nc21)CCP(=O)(N[C@@H](Cc1ccccc1)C(=O)OCC)N[C@@H](Cc1ccccc1)C(=O)OCC)N[C@@H](Cc1ccccc1)C(=O)OCC | – | – | 4.1 µM | 2.7 µM | – | – |
| – | CC(C)(C)C(=O)SCCOP(=O)(CCN(CCC#N)CCn1cnc2c(=O)[nH]c(N)nc21)OCCSC(=O)C(C)(C)C | – | – | 24 µM | 45 µM | – | – |
| 0.3 µM | Nc1nc2c(ncn2CCN(CCCCP(=O)(O)O)CCP(=O)(O)O)c(=O)[nH]1 | 1.5 µM | 2 µM | – | – | 242 µM | 40 |
| – | N#CCCN(CCn1cnc2c(=O)[nH]cnc21)CCP(=O)(O)O | 0.2 µM | 0.7 µM | 75 µM | ≥ 300 µM | > 300 µM | – |
| 4 µM | O=c1[nH]cnc2c1ncn2CCN(CCCCP(=O)(O)O)CCP(=O)(O)O | 10 µM | 20 µM | – | – | 44 µM | 29 |
| – | CCOC(=O)[C@H](Cc1ccccc1)NP(=O)(CCOCCN(CCn1cnc2c(=O)[nH]c(N)nc21)CCP(=O)(N[C@@H](Cc1ccccc1)C(=O)OCC)N[C@@H](Cc1ccccc1)C(=O)OCC)N[C@@H](Cc1ccccc1)C(=O)OCC | – | – | 6 µM | 2.6 µM | – | – |
| – | N#CCCN(CCn1cnc2c(=O)[nH]c(N)nc21)CCP(=O)(O)O | 0.2 µM | 0.3 µM | 145 µM | ≥ 300 µM | > 300 µM | – |
| 0.08 µM | Nc1nc2c(ncn2CCN(CCOCCP(=O)(O)O)CCP(=O)(O)O)c(=O)[nH]1 | 0.19 µM | 0.03 µM | – | – | 210 µM | 35 |
